≈ marks a conversion by molar mass, not a printed value. Calls of active or inactive are those of the source. The calls are words filed in the database; no cut-off is given here.
What was measured:
Rattus norvegicus [1] = species: Rattus norvegicus; assay: Displacement of [3H]flumazenil from Sprague-Dawley rat cerebral cortex CBR at 10 uM after 1 hr by liquid scintillation counting analysis; type: tissue-based
Translocator protein = Translocator protein (Rattus norvegicus, UniProt P16257); assay: Displacement of [3H]PK11195 from Sprague-Dawley rat kidney TSPO after 1 hr by liquid scintillation counting analysis
Chain of Translocator protein (P16257 whole entry, looked up): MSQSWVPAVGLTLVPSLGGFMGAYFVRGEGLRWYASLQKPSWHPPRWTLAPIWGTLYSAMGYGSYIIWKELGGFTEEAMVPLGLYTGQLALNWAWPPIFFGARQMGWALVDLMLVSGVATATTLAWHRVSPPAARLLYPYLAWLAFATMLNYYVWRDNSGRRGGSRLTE

[2] = Metabolic stability in rat liver S9 fraction assessed as compound remaining at 1 uM after 30 mins in presence of NADPH; type: ADME, subcellular; settings: read-out: Stability
Rattus norvegicus [3] = assay: Anxiolytic-like activity in Sprague-Dawley rat vogel conflict model at 3 mg/kg, po after 1 hr; type: functional, organism-based; parameters: dose 3 mg/kg
Rattus norvegicus [4] = species: Rattus norvegicus; assay: Displacement of [3H]batrachotoxin from rat brain sodium channel site 2 at 10 uM relative to control; type: tissue-based
[5] = Displacement of [3H]batrachotoxin from rat brain sodium channel site 2; type: tissue-based
[6] = Solubility of the compound at pH 2.5 by HPLC analysis; type: physicochemical; settings: buffer
How it was run: (§1)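 Compound (1 mg) shaken in 0.4 mL buffered solution at pH 7.4 or pH 2.5, then centrifuged; dissolved compound in the supernatant quantified by HPLC.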

[7] = Solubility of the compound at pH 7.4 by HPLC analysis; type: physicochemical; settings: buffer; how it was run: as §1
[8] = Solubility of the compound at pH 6.8; type: physicochemical; settings: buffer
How it was run: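 Solubility measured in pH 6.8 buffer containing bile acids; compound tested as free base and as HCl salt.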

[9] = biological target: Beta-1 adrenergic receptor (Homo sapiens) (UniProt P08588); assay: Binding affinity to human adrenergic beta1 receptor at 10 uM by radioligand binding assay
How it was run: (§2)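 Radioligand binding profiling panel across receptors and transporters linked to CNS, cardiovascular and pulmonary adverse events. Each target was tested once at 10 μM, run in duplicate.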

[10] = biological target: 5-hydroxytryptamine receptor 3A (Homo sapiens) (UniProt P46098); assay: Binding affinity to human serotonin 5HT3 receptor at 10 uM by radioligand binding assay; how it was run: as §2
Homo sapiens = species: Homo sapiens; assay: Binding affinity to human nicotinic acetylcholine receptor at 10 uM by radioligand binding assay
How it was run: (§3)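 Off-target radioligand binding panel: compound tested in duplicate at a single concentration of 10 μM in each assay. Activity is reported as percent inhibition of radioligand binding.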

[11] = biological target: Mu-type opioid receptor (Homo sapiens) (UniProt P35372); assay: Binding affinity to human mu opiate receptor at 10 uM by radioligand binding assay; how it was run: as §2
[12] = biological target: Beta-2 adrenergic receptor (Homo sapiens) (UniProt P07550); assay: Binding affinity to human adrenergic beta2 receptor at 10 uM by radioligand binding assay; how it was run: as §2
Chain of Beta-2 adrenergic receptor (Homo sapiens) (P07550 whole entry, looked up): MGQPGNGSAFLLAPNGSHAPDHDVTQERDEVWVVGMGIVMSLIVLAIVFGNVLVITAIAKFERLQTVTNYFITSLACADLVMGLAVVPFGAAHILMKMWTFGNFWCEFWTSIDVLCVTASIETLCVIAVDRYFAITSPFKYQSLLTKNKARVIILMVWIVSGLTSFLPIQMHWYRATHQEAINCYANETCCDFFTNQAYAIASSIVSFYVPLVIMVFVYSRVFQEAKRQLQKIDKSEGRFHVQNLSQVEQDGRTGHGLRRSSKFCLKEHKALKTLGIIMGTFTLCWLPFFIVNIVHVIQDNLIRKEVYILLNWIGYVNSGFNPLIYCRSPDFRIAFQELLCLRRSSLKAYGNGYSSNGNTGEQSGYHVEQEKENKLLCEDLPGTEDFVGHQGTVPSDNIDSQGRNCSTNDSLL

Rattus norvegicus [13] = species: Rattus norvegicus; assay: Binding affinity to rat non-selective GABAB receptor at 10 uM by radioligand binding assay; how it was run: as §3
[14] = biological target: Bombesin receptor subtype-3 (Homo sapiens) (UniProt P32247); assay: Binding affinity to human bombesin BB3 receptor at 10 uM by radioligand binding assay; how it was run: as §2
Chain of Bombesin receptor subtype-3 (Homo sapiens) (P32247 whole entry): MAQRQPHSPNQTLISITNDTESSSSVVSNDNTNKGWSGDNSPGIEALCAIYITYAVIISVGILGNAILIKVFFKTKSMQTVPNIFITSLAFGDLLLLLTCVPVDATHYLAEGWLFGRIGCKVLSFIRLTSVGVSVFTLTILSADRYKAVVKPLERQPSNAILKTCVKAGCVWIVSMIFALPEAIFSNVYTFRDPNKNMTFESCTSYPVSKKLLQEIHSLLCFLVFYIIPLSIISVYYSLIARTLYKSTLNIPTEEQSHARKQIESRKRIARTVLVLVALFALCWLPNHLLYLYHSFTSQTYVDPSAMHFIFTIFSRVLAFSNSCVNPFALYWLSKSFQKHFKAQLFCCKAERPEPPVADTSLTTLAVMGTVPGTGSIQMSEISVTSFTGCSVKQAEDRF

[15] = biological target: Neuropeptide Y receptor type 2 (Homo sapiens) (UniProt P49146); assay: Binding affinity to human Neuropeptide Y receptor Y2 at 10 uM by radioligand binding assay; how it was run: as §2
Chain of Neuropeptide Y receptor type 2 (Homo sapiens) (P49146 whole entry): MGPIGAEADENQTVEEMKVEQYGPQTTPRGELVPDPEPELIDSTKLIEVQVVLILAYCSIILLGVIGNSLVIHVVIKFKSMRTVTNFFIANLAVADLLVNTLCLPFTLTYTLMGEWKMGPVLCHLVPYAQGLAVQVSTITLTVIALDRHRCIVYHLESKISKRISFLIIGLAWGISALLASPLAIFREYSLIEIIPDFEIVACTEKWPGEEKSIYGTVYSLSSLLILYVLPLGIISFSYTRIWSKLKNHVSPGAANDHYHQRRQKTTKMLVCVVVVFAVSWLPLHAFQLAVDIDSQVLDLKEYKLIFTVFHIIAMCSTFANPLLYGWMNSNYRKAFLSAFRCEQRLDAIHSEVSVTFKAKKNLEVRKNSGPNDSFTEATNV

[16] = biological target: Sodium-dependent noradrenaline transporter (Homo sapiens) (UniProt P23975); assay: Binding affinity to human norepinephrine transporter at 10 uM by radioligand binding assay; how it was run: as §2
[17] = biological target: Somatostatin receptor type 2 (Homo sapiens) (UniProt P30874); assay: Binding affinity to human somatostatin sst2 receptor at 10 uM by radioligand binding assay; how it was run: as §2
[18] = biological target: Neuropeptide Y receptor type 1 (Homo sapiens) (UniProt P25929); assay: Binding affinity to human Neuropeptide Y receptor Y1 at 10 uM by radioligand binding assay; how it was run: as §2
Chain of Neuropeptide Y receptor type 1 (Homo sapiens) (P25929 whole entry): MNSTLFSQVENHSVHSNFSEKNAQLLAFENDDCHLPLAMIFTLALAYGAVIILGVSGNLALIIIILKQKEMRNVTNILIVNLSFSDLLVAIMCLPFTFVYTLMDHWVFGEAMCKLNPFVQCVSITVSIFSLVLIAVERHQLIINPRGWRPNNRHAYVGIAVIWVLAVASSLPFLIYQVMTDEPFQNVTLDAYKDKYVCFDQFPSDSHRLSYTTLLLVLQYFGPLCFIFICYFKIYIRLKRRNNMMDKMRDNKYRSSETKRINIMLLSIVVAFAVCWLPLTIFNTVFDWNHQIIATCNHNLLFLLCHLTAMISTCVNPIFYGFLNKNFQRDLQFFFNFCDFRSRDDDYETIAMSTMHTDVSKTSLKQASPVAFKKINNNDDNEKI

Rattus norvegicus [19] = species: Rattus norvegicus; assay: Binding affinity to rat strychnine-sensitive glycine receptor at 10 uM by radioligand binding assay; how it was run: as §3
[20] = biological target: Substance-P receptor (Homo sapiens) (UniProt P25103); assay: Binding affinity to human tachykinin NK1 receptor at 10 uM by radioligand binding assay; how it was run: as §2
[21] = biological target: Adenosine receptor A2a (Homo sapiens) (UniProt P29274); assay: Binding affinity to human adenosine A2A receptor at 10 uM by radioligand binding assay; how it was run: as §2
Chain of Adenosine receptor A2a (Homo sapiens) (P29274 whole entry): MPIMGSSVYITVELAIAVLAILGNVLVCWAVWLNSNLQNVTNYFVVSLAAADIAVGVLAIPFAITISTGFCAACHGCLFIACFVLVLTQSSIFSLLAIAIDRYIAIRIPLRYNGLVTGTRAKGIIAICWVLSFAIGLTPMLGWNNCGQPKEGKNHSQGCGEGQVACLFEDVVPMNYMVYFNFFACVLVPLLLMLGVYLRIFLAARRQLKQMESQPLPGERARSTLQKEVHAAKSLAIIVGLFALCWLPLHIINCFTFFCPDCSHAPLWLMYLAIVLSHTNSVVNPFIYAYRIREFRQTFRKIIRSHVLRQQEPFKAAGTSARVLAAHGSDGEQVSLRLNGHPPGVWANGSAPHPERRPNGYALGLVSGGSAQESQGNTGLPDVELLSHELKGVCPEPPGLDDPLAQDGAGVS

Rattus norvegicus [22] = assay: Anxiolytic-like activity in Sprague-Dawley rat vogel conflict model assessed as increase in number of shocks at 1 mg/kg, po after 1 hr; type: functional, organism-based; parameters: dose 1 mg/kg
[23] = biological target: Histamine H3 receptor (Homo sapiens) (UniProt Q9Y5N1); assay: Binding affinity to human histamine H3 receptor at 10 uM by radioligand binding assay; how it was run: as §2
Rattus norvegicus [24] = species: Rattus norvegicus; assay: Binding affinity to rat L-type calcium channel dihydropyridine binding site at 10 uM by radioligand binding assay; how it was run: as §3
[25] = biological target: 5-hydroxytryptamine receptor 6 (Homo sapiens) (UniProt P50406); assay: Binding affinity to human serotonin 5HT6 receptor at 10 uM by radioligand binding assay; how it was run: as §2
Chain of 5-hydroxytryptamine receptor 6 (Homo sapiens) (P50406 whole entry): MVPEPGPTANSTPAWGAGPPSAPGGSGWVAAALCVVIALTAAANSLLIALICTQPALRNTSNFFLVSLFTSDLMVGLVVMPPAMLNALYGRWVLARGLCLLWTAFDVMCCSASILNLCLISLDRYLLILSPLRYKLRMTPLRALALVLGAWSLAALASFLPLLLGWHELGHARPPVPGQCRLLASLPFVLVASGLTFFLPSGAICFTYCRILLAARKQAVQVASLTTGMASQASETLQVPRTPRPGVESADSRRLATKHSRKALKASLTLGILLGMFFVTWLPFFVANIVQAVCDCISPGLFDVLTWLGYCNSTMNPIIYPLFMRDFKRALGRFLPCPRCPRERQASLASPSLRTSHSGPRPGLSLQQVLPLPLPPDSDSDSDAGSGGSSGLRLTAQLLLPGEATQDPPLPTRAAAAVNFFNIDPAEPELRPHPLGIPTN

[26] = biological target: Phosphodiesterase 4 (Homo sapiens) (UniProt P27815+Q08499+Q07343+Q08493); assay: Inhibition of human phosphodiesterase PDE4 at 10 uM; type: protein assay
[27] = biological target: Melanocortin receptor 4 (Homo sapiens) (UniProt P32245); assay: Binding affinity to human melanocortin MC4 receptor at 10 uM by radioligand binding assay; how it was run: as §2
Chain of Melanocortin receptor 4 (Homo sapiens) (P32245 whole entry): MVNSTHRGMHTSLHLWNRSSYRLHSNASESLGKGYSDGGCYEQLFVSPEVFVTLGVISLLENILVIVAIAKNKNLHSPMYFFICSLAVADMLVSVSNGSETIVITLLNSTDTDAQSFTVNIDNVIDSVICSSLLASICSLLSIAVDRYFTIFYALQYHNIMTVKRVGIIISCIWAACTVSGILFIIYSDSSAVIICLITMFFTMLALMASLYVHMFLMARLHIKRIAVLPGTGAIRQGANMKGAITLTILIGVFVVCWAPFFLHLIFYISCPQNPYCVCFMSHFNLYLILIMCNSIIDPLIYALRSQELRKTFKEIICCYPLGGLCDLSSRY

[28] = biological target: D(1A) dopamine receptor (Homo sapiens) (UniProt P21728); assay: Binding affinity to human dopamine D1 receptor at 10 uM by radioligand binding assay; how it was run: as §2
Chain of D(1A) dopamine receptor (Homo sapiens) (P21728 whole entry): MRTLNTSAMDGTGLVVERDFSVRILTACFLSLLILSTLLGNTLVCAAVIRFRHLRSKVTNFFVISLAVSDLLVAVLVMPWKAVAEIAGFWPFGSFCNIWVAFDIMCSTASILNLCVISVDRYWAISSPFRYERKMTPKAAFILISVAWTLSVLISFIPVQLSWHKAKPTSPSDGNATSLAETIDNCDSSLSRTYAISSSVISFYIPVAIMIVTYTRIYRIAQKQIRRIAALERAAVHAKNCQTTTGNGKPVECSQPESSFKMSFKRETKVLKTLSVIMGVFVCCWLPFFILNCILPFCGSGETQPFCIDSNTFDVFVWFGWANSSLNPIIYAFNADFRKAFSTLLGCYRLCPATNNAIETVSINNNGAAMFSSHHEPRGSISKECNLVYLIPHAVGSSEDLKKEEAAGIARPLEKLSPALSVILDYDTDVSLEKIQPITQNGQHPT

[29] = biological target: Cannabinoid receptor 1 (Homo sapiens) (UniProt P21554); assay: Binding affinity to human CB1 receptor at 10 uM by radioligand binding assay; how it was run: as §2
Chain of Cannabinoid receptor 1 (Homo sapiens) (P21554 whole entry): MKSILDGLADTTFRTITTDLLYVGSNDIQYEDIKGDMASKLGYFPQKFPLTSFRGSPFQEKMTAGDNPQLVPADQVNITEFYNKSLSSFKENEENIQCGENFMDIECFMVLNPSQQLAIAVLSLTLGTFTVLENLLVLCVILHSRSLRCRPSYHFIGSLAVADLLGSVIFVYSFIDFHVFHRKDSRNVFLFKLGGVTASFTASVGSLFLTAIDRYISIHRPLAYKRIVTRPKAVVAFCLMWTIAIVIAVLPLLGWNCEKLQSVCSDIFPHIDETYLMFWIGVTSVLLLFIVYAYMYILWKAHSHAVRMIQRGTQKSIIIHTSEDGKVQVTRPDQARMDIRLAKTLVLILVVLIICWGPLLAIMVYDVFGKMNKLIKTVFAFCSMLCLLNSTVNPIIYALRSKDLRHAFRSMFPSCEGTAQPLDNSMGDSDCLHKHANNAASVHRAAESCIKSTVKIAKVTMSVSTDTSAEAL

Rattus norvegicus [30] = species: Rattus norvegicus; assay: Binding affinity to rat N-type calcium channel at 10 uM by radioligand binding assay; how it was run: as §3
[31] = biological target: 5-hydroxytryptamine receptor 4 (Cavia porcellus) (UniProt O70528); assay: Binding affinity to guinea pig serotonin 5HT4 receptor at 10 uM by radioligand binding assay; how it was run: as §2
Chain of 5-hydroxytryptamine receptor 4 (Cavia porcellus) (O70528 whole entry): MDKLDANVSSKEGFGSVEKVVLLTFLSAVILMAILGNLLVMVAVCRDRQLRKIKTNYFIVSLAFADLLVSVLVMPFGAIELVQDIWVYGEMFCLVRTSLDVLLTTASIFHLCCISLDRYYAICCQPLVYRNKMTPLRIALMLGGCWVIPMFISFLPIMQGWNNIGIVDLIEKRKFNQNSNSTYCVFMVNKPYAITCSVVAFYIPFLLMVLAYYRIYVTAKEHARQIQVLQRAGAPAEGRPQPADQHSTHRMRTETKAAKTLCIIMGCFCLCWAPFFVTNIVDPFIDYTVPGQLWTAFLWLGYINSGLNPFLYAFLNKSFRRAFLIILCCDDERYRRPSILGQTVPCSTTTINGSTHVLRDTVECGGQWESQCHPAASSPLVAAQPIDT

[32] = biological target: Muscarinic acetylcholine receptor M3 (Homo sapiens) (UniProt P20309); assay: Binding affinity to human muscarinic M3 receptor at 10 uM by radioligand binding assay; how it was run: as §2
Rattus norvegicus [33] = species: Rattus norvegicus; assay: Binding affinity to rat N-methyl D-aspartate receptor phencyclidine binding site at 10 uM by radioligand binding assay; how it was run: as §3
[34] = biological target: Nociceptin receptor (Homo sapiens) (UniProt P41146); assay: Binding affinity to human ORL1 receptor at 10 uM by radioligand binding assay; how it was run: as §2
Rattus norvegicus [35] = species: Rattus norvegicus; assay: Binding affinity to rat GABAA receptor TBOB binding site at 10 uM by radioligand binding assay; how it was run: as §3
[36] = biological target: Muscarinic acetylcholine receptor M2 (Homo sapiens) (UniProt P08172); assay: Binding affinity to human muscarinic M2 receptor at 10 uM by radioligand binding assay; how it was run: as §2
[37] = biological target: Adenosine receptor A1 (Homo sapiens) (UniProt P30542); assay: Binding affinity to human adenosine A1 receptor at 10 uM by radioligand binding assay; how it was run: as §2
Rattus norvegicus [38] = species: Rattus norvegicus; assay: Binding affinity to rat kainate receptor at 10 uM by radioligand binding assay; how it was run: as §3
[39] = biological target: Galanin receptor type 1 (Homo sapiens) (UniProt P47211); assay: Binding affinity to human GAL1 receptor at 10 uM by radioligand binding assay; how it was run: as §2
[40] = biological target: Sigma non-opioid intracellular receptor 1 (Homo sapiens) (UniProt Q99720); assay: Binding affinity to human sigma1 receptor at 10 uM by radioligand binding assay; how it was run: as §2
Rattus norvegicus [41] = species: Rattus norvegicus; assay: Binding affinity to rat GABAA receptor agonist binding site at 10 uM by radioligand binding assay; how it was run: as §3
[42] = biological target: Type-2 angiotensin II receptor (Homo sapiens) (UniProt P50052); assay: Binding affinity to human angiotensin AT2 receptor at 10 uM by radioligand binding assay; how it was run: as §2
[43] = biological target: Vasopressin V1a receptor (Homo sapiens) (UniProt P37288); assay: Binding affinity to human vasopressin V1A receptor at 10 uM by radioligand binding assay; how it was run: as §2
[44] = biological target: Gastrin/cholecystokinin type B receptor (Homo sapiens) (UniProt P32239); assay: Binding affinity to human CCK2 receptor at 10 uM by radioligand binding assay; how it was run: as §2
[45] = biological target: Sodium-dependent dopamine transporter (Homo sapiens) (UniProt Q01959); assay: Binding affinity to human dopamine transporter at 10 uM by radioligand binding assay; how it was run: as §2
[46] = biological target: 5-hydroxytryptamine receptor 2A (Rattus norvegicus) (UniProt P14842); assay: Binding affinity to rat non-selective serotonin 5HT2 receptor at 10 uM by radioligand binding assay; how it was run: as §2
Chain of 5-hydroxytryptamine receptor 2A (Rattus norvegicus) (P14842 whole entry): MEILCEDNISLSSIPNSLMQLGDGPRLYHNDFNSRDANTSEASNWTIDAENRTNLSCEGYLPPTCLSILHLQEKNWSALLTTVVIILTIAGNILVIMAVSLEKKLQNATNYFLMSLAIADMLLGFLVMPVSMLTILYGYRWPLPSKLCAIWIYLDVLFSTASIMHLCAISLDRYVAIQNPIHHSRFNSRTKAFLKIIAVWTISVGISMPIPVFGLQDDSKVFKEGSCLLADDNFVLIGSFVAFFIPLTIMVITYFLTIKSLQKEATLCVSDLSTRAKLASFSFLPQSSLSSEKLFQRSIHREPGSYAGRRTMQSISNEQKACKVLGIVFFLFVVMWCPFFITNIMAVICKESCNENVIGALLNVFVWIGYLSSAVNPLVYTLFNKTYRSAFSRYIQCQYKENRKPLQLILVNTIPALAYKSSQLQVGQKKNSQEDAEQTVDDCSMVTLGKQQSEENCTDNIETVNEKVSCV

Mesocricetus auratus = species: Mesocricetus auratus; assay: Binding affinity to syrian hamster ATP-sensitive potassium channel at 10 uM by radioligand binding assay; how it was run: as §3
[47] = biological target: Cholecystokinin receptor type A (Homo sapiens) (UniProt P32238); assay: Binding affinity to human CCK1 receptor at 10 uM by radioligand binding assay; how it was run: as §2
[48] = biological target: Vasopressin V1b receptor (Homo sapiens) (UniProt P47901); assay: Binding affinity to human vasopressin V1B receptor at 10 uM by radioligand binding assay; how it was run: as §2
[49] = biological target: Type-1 angiotensin II receptor (Homo sapiens) (UniProt P30556); assay: Binding affinity to human angiotensin AT1 receptor at 10 uM by radioligand binding assay; how it was run: as §2
[50] = biological target: Alpha-2A adrenergic receptor (Homo sapiens) (UniProt P08913); assay: Binding affinity to human adrenergic alpha2A receptor at 10 uM by radioligand binding assay; how it was run: as §2
[51] = biological target: Glucocorticoid receptor (Homo sapiens) (UniProt P04150); assay: Binding affinity to human glucocorticoid receptor at 10 uM by radioligand binding assay; how it was run: as §2
[52] = biological target: Corticotropin-releasing factor receptor 1 (Homo sapiens) (UniProt P34998); assay: Binding affinity to human CRF1 receptor at 10 uM by radioligand binding assay; how it was run: as §2
[53] = biological target: Estrogen receptor beta (Homo sapiens) (UniProt Q92731); assay: Binding affinity to human ERbeta at 10 uM by radioligand binding assay; how it was run: as §2

COc1ccc(N(C)C(=O)Cn2c(=O)oc3ccc(-c4cccnc4)cc32)cc1
inhibition (Rattus norvegicus [1]): 0%
Ki (Translocator protein): 19 nM
remaining at 0.5 h, 1 µM [2]: 9%

CN(C(=O)Cn1c(=O)oc2ccc(-c3ccc(OC(F)(F)F)cc3)cc21)c1cccnc1 [listing 1 of 2 here]
Activity (Rattus norvegicus [3]): Active
inhibition (Rattus norvegicus [1]): 0%
inhibition (Rattus norvegicus [4]): 108%

CN(C(=O)Cn1c(=O)oc2ccc(-c3ccncc3)cc21)c1ccc(OC(F)(F)F)cc1
Ki (Translocator protein): 23 nM

CN(C(=O)Cn1c(=O)oc2ccc(-c3ccccc3)cc21)c1cccnc1
IC50 [5]: > 1000 nM
solubility [6]: 180 µg/mL (≈ 501 µM)

CCN(C(=O)Cn1c(=O)oc2ccc(-c3cccnc3)cc21)c1ccccc1
inhibition (Rattus norvegicus [1]): 21%
Ki (Translocator protein): 4.4 nM
remaining at 0.5 h, 1 µM [2]: 0%

CN(C(=O)Cn1c(=O)oc2ccc(-c3ccc(OC(F)(F)F)cc3)cc21)c1cccnc1 [listing 2 of 2 here]
Ki (Translocator protein): 4.9 nM
remaining at 0.5 h, 1 µM [2]: 32%
IC50 [5]: 700 nM
solubility [6]: 4 µg/mL (≈ 9.02 µM)
solubility [7]: < 1 µg/mL
solubility [8]: 20 µg/mL (≈ 45.1 µM)

CN(C(=O)Cn1c(=O)oc2ccc(-c3cccnc3)cc21)c1ccc(C(F)(F)F)cc1
inhibition [9]: inactive
inhibition [10]: inactive
inhibition (Homo sapiens): inactive
inhibition [11]: inactive
inhibition [12]: inactive
inhibition (Rattus norvegicus [13]): inactive
inhibition [14]: inactive
inhibition [15]: inactive
inhibition [16]: inactive
inhibition [17]: inactive
inhibition [18]: inactive
inhibition (Rattus norvegicus [19]): inactive
inhibition [20]: inactive
inhibition [21]: inactive
Activity (Rattus norvegicus [22]): Active
inhibition [23]: inactive
inhibition (Rattus norvegicus [24]): inactive
inhibition [25]: inactive
inhibition [26]: inactive
inhibition [27]: inactive
inhibition (Rattus norvegicus [1]): 0%
inhibition [28]: inactive
inhibition [29]: inactive
inhibition (Rattus norvegicus [30]): inactive
inhibition [31]: inactive
inhibition [32]: inactive
inhibition (Rattus norvegicus [33]): inactive
inhibition [34]: inactive
inhibition (Rattus norvegicus [35]): inactive
inhibition [36]: inactive
inhibition [37]: inactive
inhibition (Rattus norvegicus [38]): inactive
inhibition [39]: inactive
inhibition [40]: inactive
inhibition (Rattus norvegicus [41]): inactive
inhibition [42]: inactive
inhibition [43]: inactive
inhibition [44]: inactive
inhibition [45]: inactive
inhibition [46]: inactive
inhibition (Mesocricetus auratus): inactive
inhibition [47]: inactive
inhibition [48]: inactive
inhibition [49]: inactive
inhibition [50]: inactive
inhibition [51]: inactive
inhibition [52]: inactive
inhibition [53]: inactive

CN(C(=O)Cn1c(=O)oc2ccc(-c3ccc(C(F)(F)F)cc3)cc21)c1cccnc1
inhibition (Rattus norvegicus [1]): 6%
Ki (Translocator protein): 9.8 nM
remaining at 0.5 h, 1 µM [2]: 24%
solubility [6]: < 1 µg/mL
solubility [7]: < 1 µg/mL

CN(C(=O)Cn1c(=O)oc2ccc(-c3ccc(C(F)(F)F)cc3)cc21)c1ccccc1
solubility [6]: < 1 µg/mL
solubility [7]: < 1 µg/mL

— ChEMBL document CHEMBL2440065, “Identification of a novel benzoxazolone derivative as a selective, orally active 18 kDa translocator protein (TSPO) ligand” (J Med Chem, 2013)
